A selection: hits, their analogues and other compounds. The true share with any hit is near 3.6%.
PfHsp90 set2 = reduces growth (ATP signal) of yeast expressing P. falciparum Hsp90. S. cerevisiae expressing PfHsp90, BacTiter-Glo ATP, 48 h; yeast lacking PDR1 and PDR3 efflux regulators. inhibition, % at 9.4 µM. actives 0.32% (n = 310,000). AID 504621;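 active = every replicate shows inhibition above about 80%, whatever the replicate mean, limit read from the data; inconclusive = mean inhibition reaches the set limit but some replicate falls short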;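 also: 0% = DMSO neutral controls and 100% = 20 µM radicicol positive controls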
T cruzi inh = T. cruzi replication inhibition; T. cruzi beta-gal in NIH3T3, luminescence, 90 h; actives 1.4% (n = 300,000); inhibition, % (concentration not given with the values);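 active = mean inhibition across valid replicates above about 55%, limit read from the data; inconclusive = mean below that limit but half or more replicates reach it; inactive = mean below it, under half of replicates reach it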;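 also: signal also drops with host cell toxicity which is not excluded here; 0% = plate median of DMSO wells and 100% = zero luminescence signal; higher percent means less beta-gal luminescence so fewer parasites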
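assay system = mouse NIH/3T3 fibroblasts infected with β-gal-expressing T. cruzi Tulahuen C4 | input = 5,000 NIH/3T3 host cells per well | buffer or medium = DMEM plus 2% FBS | timing = 3 h host attachment, then at least 90 h co-culture | measured by = GalScreen luminescence, 60 min | evaluation = luminescence reflecting intracellular parasite burden, expressed as percent inhibition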
Beta cell apopt = beta cell apoptosis inhibition; INS-1E cytokine-induced death, ATP luminescence, 48 h; percent of positive-control rescue, neutral wells zero; actives 0.8% (n = 300,000); protection from apoptosis, % (test concentration not listed);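 active = Every replicate reaches about 75%, or at least half do and their mean reaches it too, limit read from the data; inconclusive = At least half of replicates reach the limit but their mean does not; inactive = Under half of replicates reach the limit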;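 also: 0% = cytokine-treated negative control wells and 100% = positive control rescue; higher means more ATP so stronger rescue from cytokine killing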
HIF act = HIF pathway transcriptional activation. U2OS HRE-luciferase reporter, luminescence; normalized: DMSO 0%, desferrioxamine 100%. activation, % at 7.5 µM (by protocol). AID 1910. actives 0.32% (n = 300,000);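 active = mean activation of at least 10% of the iron chelator positive control signal, with at least half of replicates also reaching 10%; inconclusive = mean and replicate majority disagree about reaching 10%; inactive = mean and most replicates under 10%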
SKKanGAS inh = SKKanGAS growth inhibition; inhibition, % at 7.5 µM; AID 1662; S. pyogenes SKKanGAS, kanamycin growth, BacTiter-Glo, 6 h; actives 1.3% (n = 300,000);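 active = mean replicate score, as percent of positive control median, at least 50; inconclusive = mean below 50 but one replicate at or above 50; inactive = mean and every replicate below 50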;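 also: strain carries kanamycin resistance gene driven by streptokinase promoter and grows in 40 µg/ml kanamycin; loss of luminescence reflects streptokinase promoter inhibition or plain growth inhibition; 0% = median of DMSO wells and 100% = positive control at its reference dose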
CSC inhib = cancer stem cell inhibition; cancer stem cell-like cells viability, luminescence; inhibition, % at 7.5 µM; actives 1.1% (n = 300,000); AID 2717; in the data active = inhibition above about 75%; inconclusive = no clear call, values can overlap the other calls; tested in HMLE shEcad cells
Active calls of the source: *; u = inconclusive; x = no result shown.

SMILES	PfHsp90 set2	T cruzi inh	Beta cell apopt	HIF act	SKKanGAS inh	CSC inhib
COc1ccc(/C=C/c2cc(O)cc(OC3OC(CO)C(O)C(O)C3O)c2)cc1 (stereo not drawn)	-3	x	x	x	x	x
O=C(Nc1ccccc1OC(F)F)c1cc2c(s1)CCC2	-4	-3	2	2	-6	6
CC(Sc1nnc2c(n1)[nH]c1ccccc12)C(=O)NC1CCCCC1 (stereo not drawn)	7	20	18	-1	5	x
COCC1=C(C(=O)OC(C)OC(=O)OC(C)C)N2C(=O)[C@@H](NC(=O)/C(=N\OC)c3csc(N)n3)[C@H]2SC1 (stereo partly drawn)	17	3	1	0	102*	-9
COC(=O)[C@]1(Cc2ccccc2)N[C@H](CN(C)S(=O)(=O)c2ccc(C(C)(C)C)cc2)[C@@H]2C(=O)N(C)C(=O)[C@@H]21	-10	x	3	x	x	x
CCOC(=O)CS(=O)(=O)c1nc(-c2ccc(F)cc2)cc(C(F)(F)F)n1	-41	-77	x	-2	-2	99*
CCNc1nc(Oc2ccc(Cl)cc2Cl)cc(C(F)(F)F)n1	x	5	7	0	12	-5
CCn1c(C)cc(O)c(C(=O)Nc2cccc(Cl)c2)c1=O	-6	-13	3	2	2	-4
S=c1sc2c(Cl)ncnc2n1-c1ccccc1	24	59*	x	-8	-1	x
Cc1ccnc(SC2CC(=O)N(c3ccc(F)cc3)C2=O)n1 (stereo not drawn)	1	-1	-7	-1	-3	-11
O=C(N/N=C\c1cccc(F)c1)c1ccc(Cn2cc(Br)c([N+](=O)[O-])n2)o1	11	68*	-8	0	-6	-8
CCOC(=O)c1ccc(C(=O)OCC)c(NC(=S)Nc2ccc([N+](=O)[O-])cc2OC)c1	-15	3	1	1	7	5
O=C(NCCCn1ccnc1)c1ccc(N2CCCCCC2)c([N+](=O)[O-])c1	18	16	95*	0	-9	60
COc1ccccc1NS(=O)(=O)c1cccc(NC(=O)c2[nH]c(C)c(C(C)=O)c2C)c1	9	28	76*	0	4	-5
CCOc1ccc(/C=C/C(O)=C2/C(=O)NC3(C)CC2c2ccccc2O3)cc1OC (stereo not drawn)	-1	0	-8	3	-2	24
COc1ccc(-c2nc(Cn3c(SCc4cccc(F)c4)nc4ccncc43)c(C)o2)cc1OC	-16	18	21	0	11	82*
CCCCN=C(NNc1ccc(Br)cc1)C(=O)OCC	46	4	-7	0	9	136*
N#Cc1c(Cl)cccc1N1CCC(C(N)=O)CC1	x	-19	31	-1	2	-1
CC1(C)Cc2ccccc2-c2c1c(=O)n(Cc1ccccc1)c1nnnn21	x	16	17	-1	60*	46
Cc1cc(C)nc(N2CCCC(CCC(=O)NCc3ccc(F)c(F)c3)C2)n1 (stereo not drawn)	5	7	-2	0	-5	7
c1ccc(-c2sc3ccccc3c2-c2ccc(OCCN3CCCC3)cc2)cc1	17	x	6	x	x	107*
Cc1nc2ccccc2c2oc(C(=O)Nc3ccc(C(C)C)cc3)cc12	-2	u	79*	0	39	x
O=C1CC(=Nc2ccccc2)NN1c1ccccc1	x	-1	21	1	18	130*
COc1ccc(NC(=O)CN(C)C(=O)C2CC(=O)N(c3ccc4c(c3)OCCO4)C2)cc1 (stereo not drawn)	x	-5	-6	0	-4	-9
O=C(Nc1cccc(C(F)(F)F)c1)Nc1ccc(N2CCCC2)c(S(=O)(=O)Nc2ccccc2Cl)c1	-12	54	103*	2	39	78*
SMILES	PfHsp90 set2	T cruzi inh	Beta cell apopt	HIF act	SKKanGAS inh	CSC inhib
O=C(Nc1ccncc1)Nc1ccc(Br)cc1Cl	-14	56*	-1	0	3	13
FC(F)(F)c1cc(-c2ccccc2)nc(-n2cc(Cl)cn2)n1	-2	-8	5	-1	-8	11
CC(C)(C)c1cc(C(c2cccnc2)N2CCN(CCO)CC2)cc(C(C)(C)C)c1O (stereo not drawn)	105*	61*	9	0	-43	196*
CCN(CC)S(=O)(=O)c1ccc2c(c1)nc(CCC(=O)Nc1ccc(N3CCOCC3)cc1)n2C	-1	3	-2	-1	3	x
CC1=NN(c2nc(-c3ccc(C)cc3)cs2)C(=O)C1N=Nc1ccc(C(N)=O)cc1 (stereo not drawn)	-7	-7	79*	-6	23	-16
Cc1cc(C)cc(NS(=O)(=O)c2ccc(-c3cnc(C4CC4)o3)cc2)c1	-3	13	x	1	30	x
COc1ccccc1C(=O)NCCC(=O)N1CC(C)OC(C)C1 (stereo not drawn)	-25	x	x	x	x	x
O=C(c1ccc2c3c(cccc13)CC2)C1CCCN(Cc2ccccn2)C1 (stereo not drawn)	-9	8	-5	0	69*	7
CC(C)(C)c1ccc(C(=O)CC(=O)c2cc(Cl)ccc2O)cc1	20	23	28	3	91*	3
COc1ccc(/C=C\C(=O)O[C@@H]2C(O)C(O[C@@H]3OC(C)[C@H](O[C@@H]4OCC(O[C@H]5O[C@H](CO)[C@@H](O)C(O)C5O)C(O)C4O)C(O)C3O)[C@H](OC(=O)[C@]34CCC(C)(C)C[C@@H]3C3=CCC5[C@@]6(C)CC(O)C(O[C@@H]7OC(CO)C(O)[C@H](O)[C@H]7O)[C@@](C)(C(=O)O)C6CC[C@@]5(C)[C@]3(CO)CC4)O[C@H]2C)cc1 (stereo partly drawn)	108*	x	37	x	x	65
CSc1cccc(NC(=S)NC(=O)CCc2ccccc2)c1	10	1	-1	1	60*	36
O=C(COC(=O)c1ccccc1Nc1ccccc1)NCc1ccccc1Cl	12	-16	1	683*	-3	2
Cc1nn2c(COc3ccc(NC(=O)c4ccccc4Cl)cc3)nnc2c2ccccc12	-4	0	-5	2	87*	90*
Cc1ccc(CSCCNS(=O)(=O)c2ccc(C)cc2)cc1	-6	3	-8	0	-15	-8
CC(OC(=O)CCC1CCCCC1)C(=O)Nc1ccc(S(N)(=O)=O)cc1 (stereo not drawn)	x	-5	-4	3	-1	-12
CC1CN(C(=O)COC(=O)/C=C/c2cccc([N+](=O)[O-])c2)CC(C)O1 (stereo not drawn)	17	x	0	x	x	2
CCc1c(C(=O)NNC(=S)Nc2ccc(S(=O)(=O)Nc3ncccn3)cc2)csc1C	-20	3	0	-1	4	5
Clc1cccc(-c2ccc(CNCc3ccccn3)o2)c1	-33	-3	-1	2	15	2
COc1ccccc1/C=C1\SC(=O)N(CCC(=O)NCCCn2ccnc2)C1=O	12	-5	125*	1	-11	97*
CCn1c(=O)c(C(C)=O)c(O)c2ccccc21	x	-8	2	0	0	-1
CC(SCc1ccc(C(=O)O)o1)c1ccc(C(=O)O)o1 (stereo not drawn)	-8	-3	-6	0	1	-8
Cc1ccc(S(=O)(=O)N2c3ccccc3OCC2C(C)(C)C)cc1 (stereo not drawn)	-8	29	x	-1	58*	40
COc1ccc(/C=N/NC(=S)Nc2cc(S(=O)(=O)N3CCOCC3)ccc2N2CCOCC2)cc1O	16	3	8	35*	9	29
CCOC(=O)Nc1ccc(OCc2nnc3c4ccccc4c(C)nn23)cc1	x	-1	3	-1	94*	-5
